ChEMBL document CHEMBL3632558, “Synthesis, antimycobacterial and antibacterial activity of l-[(1R,2S)-2-fluorocyclopropyl]naphthyridone derivatives containing an oxime-functionalized pyrrolidine moiety” (2015)

Legend:
Type in all cases: functional
Enterococcus faecalis [1] = experiment: Antibacterial activity against Enterococcus faecalis 14-2 after 18 to 24 hrs
Summary of the method: (§1)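 MIC by standard NCCLS reference procedure (M100-S11); lowest concentration of compound inhibiting visible bacterial growth after incubation at 35 °C for 18–24 h, read as complete inhibition of growth. Ciprofloxacin, levofloxacin and moxifloxacin run alongside as reference agents.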

Enterococcus faecium [2] = experiment: Antibacterial activity against Enterococcus faecium 14-1 after 18 to 24 hrs; summary of the method: as §1
Enterococcus faecium [3] = experiment: Antibacterial activity against Enterococcus faecium 14-2 after 18 to 24 hrs; summary of the method: as §1
Enterococcus faecium [4] = experiment: Antibacterial activity against Enterococcus faecium 14-5 after 18 to 24 hrs; summary of the method: as §1
Enterococcus faecium [5] = experiment: Antibacterial activity against Enterococcus faecium 14-6 after 18 to 24 hrs; summary of the method: as §1
[6] = tested on: Mycobacterium tuberculosis; experiment: Antimycobacterial activity against Mycobacterium tuberculosis H37Rv ATCC 27294 by alamar blue assay
Summary of the method: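 Microplate Alamar Blue Assay; MIC is the lowest concentration giving ≥90% reduction in fluorescence relative to the mean of replicate bacterium-only controls. MDR strain 6133 is resistant to isoniazid and rifampicin.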

Escherichia coli [7] = experiment: Antibacterial activity against Escherichia coli ATCC 25922 after 18 to 24 hrs; summary of the method: as §1
Escherichia coli [8] = experiment: Antibacterial activity against ESBL-positive Escherichia coli 14-1 after 18 to 24 hrs; summary of the method: as §1
Escherichia coli [9] = experiment: Antibacterial activity against ESBL-positive Escherichia coli 14-2 after 18 to 24 hrs; summary of the method: as §1
Escherichia coli [10] = experiment: Antibacterial activity against Escherichia coli 14-1 after 18 to 24 hrs; summary of the method: as §1
Escherichia coli [11] = experiment: Antibacterial activity against Escherichia coli 14-2 after 18 to 24 hrs; summary of the method: as §1
Klebsiella pneumoniae [12] = experiment: Antibacterial activity against ESBL-positive Klebsiella pneumoniae 14-17 after 18 to 24 hrs; summary of the method: as §1
Klebsiella pneumoniae [13] = experiment: Antibacterial activity against ESBL-positive Klebsiella pneumoniae 14-18 after 18 to 24 hrs; summary of the method: as §1
Klebsiella pneumoniae [14] = experiment: Antibacterial activity against ESBL-positive Klebsiella pneumoniae 14-19 after 18 to 24 hrs; summary of the method: as §1
Klebsiella pneumoniae [15] = experiment: Antibacterial activity against Klebsiella pneumoniae 14-1 after 18 to 24 hrs; summary of the method: as §1
Klebsiella pneumoniae [16] = experiment: Antibacterial activity against Klebsiella pneumoniae 14-2 after 18 to 24 hrs; summary of the method: as §1
Klebsiella pneumoniae [17] = experiment: Antibacterial activity against Klebsiella pneumoniae 14-3 after 18 to 24 hrs; summary of the method: as §1
Klebsiella pneumoniae [18] = experiment: Antibacterial activity against Klebsiella pneumoniae 14-4 after 18 to 24 hrs; summary of the method: as §1
Pseudomonas aeruginosa [19] = experiment: Antibacterial activity against Pseudomonas aeruginosa ATCC 27853 after 18 to 24 hrs; summary of the method: as §1
Pseudomonas aeruginosa [20] = experiment: Antibacterial activity against Pseudomonas aeruginosa 14-9 after 18 to 24 hrs; summary of the method: as §1
Pseudomonas aeruginosa [21] = experiment: Antibacterial activity against Pseudomonas aeruginosa 14-14 after 18 to 24 hrs; summary of the method: as §1
Pseudomonas aeruginosa [22] = experiment: Antibacterial activity against Pseudomonas aeruginosa 14-15 after 18 to 24 hrs; summary of the method: as §1
Pseudomonas aeruginosa [23] = experiment: Antibacterial activity against Pseudomonas aeruginosa 14-16 after 18 to 24 hrs; summary of the method: as §1
Pseudomonas aeruginosa [24] = experiment: Antibacterial activity against Pseudomonas aeruginosa 14-19 after 18 to 24 hrs; summary of the method: as §1
Staphylococcus aureus [25] = experiment: Antibacterial activity against Staphylococcus aureus CMCC 26003 after 18 to 24 hrs; summary of the method: as §1
Staphylococcus aureus [26] = experiment: Antibacterial activity against methicillin-sensitive Staphylococcus aureus 14-1 after 18 to 24 hrs; summary of the method: as §1
Staphylococcus aureus [27] = experiment: Antibacterial activity against methicillin-sensitive Staphylococcus aureus 14-2 after 18 to 24 hrs; summary of the method: as §1
Staphylococcus aureus [28] = experiment: Antibacterial activity against methicillin-sensitive Staphylococcus aureus 14-3 after 18 to 24 hrs; summary of the method: as §1
Staphylococcus aureus [29] = experiment: Antibacterial activity against methicillin-sensitive Staphylococcus aureus 14-4 after 18 to 24 hrs; summary of the method: as §1
Staphylococcus aureus [30] = experiment: Antibacterial activity against methicillin-resistant Staphylococcus aureus 14-4 after 18 to 24 hrs
Staphylococcus aureus [31] = experiment: Antibacterial activity against methicillin-resistant Staphylococcus aureus 14-5 after 18 to 24 hrs
[32] = tested on: Staphylococcus epidermidis; experiment: Antibacterial activity against methicillin-sensitive Staphylococcus epidermidis 14-2 after 18 to 24 hrs; summary of the method: as §1
[33] = tested on: Staphylococcus epidermidis; experiment: Antibacterial activity against methicillin-resistant Staphylococcus epidermidis 14-21 after 18 to 24 hrs
[34] = tested on: Staphylococcus epidermidis; experiment: Antibacterial activity against methicillin-resistant Staphylococcus epidermidis 14-22 after 18 to 24 hrs
[35] = tested on: Staphylococcus epidermidis; experiment: Antibacterial activity against methicillin-resistant Staphylococcus epidermidis 14-37 after 18 to 24 hrs
[36] = tested on: Staphylococcus epidermidis; experiment: Antibacterial activity against methicillin-resistant Staphylococcus epidermidis 14-39 after 18 to 24 hrs
Streptococcus pneumoniae = experiment: Antibacterial activity against Streptococcus pneumoniae ATCC 19615 after 18 to 24 hrs; summary of the method: as §1
Enterococcus faecalis [37] = experiment: Antibacterial activity against Enterococcus faecalis 14-1 after 18 to 24 hrs; summary of the method: as §1

COc1cc(CO/N=C2\CN(c3nc4c(cc3F)c(=O)c(C(=O)O)cn4[C@@H]3C[C@@H]3F)CC2CN)cc(OC)c1 (stereo partly specified)
8 µg/mL: MIC (Enterococcus faecium [4]) | MIC (Pseudomonas aeruginosa [19]) | MIC (Staphylococcus aureus [31])
0.375 µg/mL: MIC90 [6]
16 µg/mL: MIC (Enterococcus faecium [5]) | MIC (Klebsiella pneumoniae [12]) | MIC (Klebsiella pneumoniae [13]) | MIC (Pseudomonas aeruginosa [24]) | MIC (Staphylococcus aureus [30]) | MIC [32] | MIC [35] | MIC [36] | MIC (Enterococcus faecalis [37])
< 8 ng/mL: MIC (Staphylococcus aureus [25]) | MIC (Staphylococcus aureus [27])
1 µg/mL: MIC (Enterococcus faecalis [1])
4 µg/mL: MIC (Enterococcus faecium [3]) | MIC (Escherichia coli [8]) | MIC (Staphylococcus aureus [26]) | MIC [33] | MIC [34]
2 µg/mL: MIC (Enterococcus faecium [2]) | MIC (Escherichia coli [7])
0.015 µg/mL: MIC (Staphylococcus aureus [28]) | MIC (Staphylococcus aureus [29])
> 128 µg/mL: MIC (Escherichia coli [9]) | MIC (Escherichia coli [10]) | MIC (Escherichia coli [11]) | MIC (Klebsiella pneumoniae [16]) | MIC (Klebsiella pneumoniae [18])
64 µg/mL: MIC (Klebsiella pneumoniae [17])
0.06 µg/mL: MIC (Streptococcus pneumoniae)
128 µg/mL: MIC (Klebsiella pneumoniae [14]) | MIC (Klebsiella pneumoniae [15])
32 µg/mL: MIC (Pseudomonas aeruginosa [20]) | MIC (Pseudomonas aeruginosa [21]) | MIC (Pseudomonas aeruginosa [22]) | MIC (Pseudomonas aeruginosa [23])

NCC1CN(c2nc3c(cc2F)c(=O)c(C(=O)O)cn3[C@@H]2C[C@@H]2F)C/C1=N\OCc1ccc2c(c1)OCO2 (stereo partly specified)
128 µg/mL: MIC (Klebsiella pneumoniae [14]) | MIC (Klebsiella pneumoniae [15]) | MIC (Klebsiella pneumoniae [16]) | MIC (Klebsiella pneumoniae [17]) | MIC (Klebsiella pneumoniae [18])
< 0.008 µg/mL: MIC (Enterococcus faecalis [1]) | MIC (Escherichia coli [7]) | MIC (Staphylococcus aureus [29])
8 µg/mL: MIC (Enterococcus faecium [4]) | MIC (Escherichia coli [8]) | MIC (Klebsiella pneumoniae [12]) | MIC (Pseudomonas aeruginosa [19]) | MIC (Pseudomonas aeruginosa [20]) | MIC (Pseudomonas aeruginosa [21]) | MIC (Pseudomonas aeruginosa [22]) | MIC (Pseudomonas aeruginosa [23]) | MIC (Pseudomonas aeruginosa [24]) | MIC (Staphylococcus aureus [28]) | MIC (Staphylococcus aureus [31]) | MIC [36]
1 µg/mL: MIC (Enterococcus faecium [2]) | MIC (Enterococcus faecium [3])
16 µg/mL: MIC (Staphylococcus aureus [30]) | MIC (Enterococcus faecalis [37])
< 8 ng/mL: MIC (Staphylococcus aureus [25]) | MIC (Staphylococcus aureus [27])
< 0.25 µg/mL: MIC90 [6]
0.03 µg/mL: MIC (Streptococcus pneumoniae)
4 µg/mL: MIC (Enterococcus faecium [5]) | MIC (Klebsiella pneumoniae [13]) | MIC (Staphylococcus aureus [26]) | MIC [33] | MIC [34]
6 µg/mL: MIC [35]
64 µg/mL: MIC (Escherichia coli [9])
32 µg/mL: MIC (Escherichia coli [10]) | MIC (Escherichia coli [11]) | MIC [32]
